Experimental data taken from ChEMBL document CHEMBL4330109, “Parallel synthesis of a bis-triazoles library as psammaplin A analogues: A new wave of antibiofilm compounds?” (Bioorg Med Chem Lett, 2019).

How the values were obtained:
[1] = test system: Paracoccus sp.; assay: Anti-biofilm activity against Paracoccus sp. 4M6 assessed as bacterial adhesion at 200 uM incubated for 15 hrs at 20 degC by Syto 61 dye based fluorimetric assay relative to control; type: functional
In short: (§1)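 Biofilm formation (adhesion) of the marine strains was measured with the Syto 61 fluorophore, using a method adapted from Leroy et al. Compounds were first screened at 200 µM, and the value is % adhesion at that concentration. EC50 values were derived from the same assay.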

[2] = test system: Pseudoalteromonas ulvae; assay: Anti-biofilm activity against Pseudoalteromonas ulvae TC14 assessed as inhibition of bacterial adhesion incubated for 15 hrs at 20 degC by Syto 61 dye based fluorescence assay; type: functional, organism-based; in short: as §1
[3] = test system: Paracoccus sp.; assay: Anti-biofilm activity against Paracoccus sp. 4M6 assessed as inhibition of bacterial adhesion incubated for 15 hrs at 20 degC by Syto 61 dye based fluorimetric assay; type: functional, organism-based; in short: as §1
[4] = test system: Pseudoalteromonas ulvae; assay: Anti-biofilm activity against Pseudoalteromonas ulvae TC14 assessed as bacterial adhesion at 200 uM incubated for 15 hrs at 20 degC by Syto 61 dye based fluorescence assay relative to control; type: functional; in short: as §1
[5] = test system: Pseudoalteromonas lipolytica; assay: Anti-biofilm activity against Pseudoalteromonas lipolytica TC8 assessed as bacterial adhesion at 200 uM incubated for 15 hrs at 20 degC by Syto 61 dye based fluorimetric assay relative to control; type: functional; in short: as §1
[6] = test system: Pseudoalteromonas lipolytica; assay: Anti-biofilm activity against Pseudoalteromonas lipolytica TC8 assessed as inhibition of bacterial adhesion incubated for 15 hrs at 20 degC by Syto 61 dye based fluorimetric assay; type: functional, organism-based; in short: as §1
[7] = test system: Pseudoalteromonas ulvae; assay: Growth inhibition of Pseudoalteromonas ulvae TC14 at 5 uM measured every hr for 6 hrs by turbidimetric method; type: organism-based; settings: in vivo
In short: (§2)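 Bacterial growth of TC14, TC8 and 4M6 was followed with test compounds at 100 µM. Ampicillin at 5 µM served as the reference antibiotic.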

[8] = test system: Pseudoalteromonas lipolytica; assay: Growth inhibition of Pseudoalteromonas lipolytica TC8 at 5 uM measured every hr for 6 hrs by turbidimetric method; type: organism-based; settings: in vivo; in short: as §2
[9] = test system: Paracoccus sp.; assay: Growth inhibition of Paracoccus sp. 4M6 at 5 uM measured every hr for 6 hrs by turbidimetric method; type: organism-based; settings: in vivo; in short: as §2
[10] = test system: Pseudoalteromonas ulvae; assay: Effect on cell viability of Pseudoalteromonas ulvae TC14 at 5 uM measured after 6 hrs by resazurin dye based fluorescence assay; type: organism-based
In short: (§3)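 Viability was scored with resazurin, following the same protocol as the Syto 61 antiadhesion assay. Compounds were tested at 5, 10, 20, 50, 100 and 200 µM on each strain, and the 5 and 100 µM points are the ones reported.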

[11] = test system: Pseudoalteromonas lipolytica; assay: Effect on cell viability of Pseudoalteromonas lipolytica TC8 at 5 uM measured after 6 hrs by resazurin dye based fluorescence assay; type: organism-based; in short: as §3
[12] = test system: Paracoccus sp.; assay: Effect on cell viability of Paracoccus sp. 4M6 at 5 uM measured after 6 hrs by resazurin dye based fluorescence assay; type: organism-based; in short: as §3
[13] = test system: Pseudoalteromonas ulvae; assay: Growth inhibition of Pseudoalteromonas ulvae TC14 at 100 uM measured every hr for 6 hrs by turbidimetric method; type: organism-based; settings: in vivo; in short: as §2
[14] = test system: Pseudoalteromonas lipolytica; assay: Growth inhibition of Pseudoalteromonas lipolytica TC8 at 100 uM measured every hr for 6 hrs by turbidimetric method; type: organism-based; settings: in vivo; in short: as §2
[15] = test system: Paracoccus sp.; assay: Growth inhibition of Paracoccus sp. 4M6 at 100 uM measured every hr for 6 hrs by turbidimetric method; type: organism-based; settings: in vivo; in short: as §2
[16] = test system: Pseudoalteromonas ulvae; assay: Effect on cell viability of Pseudoalteromonas ulvae TC14 at 100 uM measured after 6 hrs by resazurin dye based fluorescence assay; type: organism-based; in short: as §3
[17] = test system: Pseudoalteromonas lipolytica; assay: Effect on cell viability of Pseudoalteromonas lipolytica TC8 at 100 uM measured after 6 hrs by resazurin dye based fluorescence assay; type: organism-based; in short: as §3
[18] = test system: Paracoccus sp.; assay: Effect on cell viability of Paracoccus sp. 4M6 at 100 uM measured after 6 hrs by resazurin dye based fluorescence assay; type: organism-based; in short: as §3
[19] = Pseudoalteromonas ulvae, TC14, 15 h
[20] = Paracoccus sp. (in: a-proteobacteria), 4M6, 15 h
[21] = Pseudoalteromonas lipolytica, TC8, 15 h

Row | Compound | Activity [1] [%] | EC50 [2, 19] [µM] | EC50 [3, 20] [µM] | Activity [4] [%] | Activity [5] [%] | EC50 [6, 21] [µM] | also measured
1 | CN(C)CCOc1ccc(CCn2cc(COCc3cn(CCc4ccc(OCCN(C)C)c(Br)c4)nn3)nn2)cc1Br | 40.4 | 91.8 | 146 |  |  |  | 
2 | COc1ccc(CCn2cc(CNCc3cn(CCc4ccc(OC)c(Br)c4)nn3)nn2)cc1Br | 46.3 |  | 194 |  |  |  | 
3 | Oc1ccc(CCn2cc(CCCc3cn(CCc4ccc(O)c(Br)c4)nn3)nn2)cc1Br | 83.4 | > 200 | > 200 | 53.1 | 63.5 | > 200 | 
4 | CN(C)CCOc1ccc(CCn2cc(CCCCc3cn(CCc4ccc(OCCN(C)C)c(Br)c4)nn3)nn2)cc1Br | 57.4 | > 200 | > 200 |  | 58.5 | > 200 | 
5 | CC1(C)S[C@@H]2[C@H](NC(=O)[C@H](N)c3ccccc3)C(=O)N2[C@H]1C(=O)O [AMPICILLIN] |  |  |  |  |  |  | growth inhibition (GI) [7]: Toxic; growth inhibition (GI) [8]: Toxic; growth inhibition (GI) [9]: Toxic; Activity [10]: Toxic; Activity [11]: Toxic; Activity [12]: Toxic
6 | Oc1ccc(CCn2cc(CCCCc3cn(CCc4ccc(O)c(Br)c4)nn3)nn2)cc1Br | 52.4 | > 200 | > 200 |  |  | > 200 | 
7 | CN(C)CCCOc1ccc(CCn2cc(CCCCc3cn(CCc4ccc(OCCCN(C)C)c(Br)c4)nn3)nn2)cc1Br | 80.7 | > 200 | > 200 | 66.5 | 89.2 | > 200 | 
8 | CN(C)CCCOc1ccc(CCn2cc(CCCc3cn(CCc4ccc(OCCCN(C)C)c(Br)c4)nn3)nn2)cc1Br | 77.2 | > 200 | > 200 |  |  | > 200 | 
9 | CN(C)CCOc1ccc(CCn2cc(CCCc3cn(CCc4ccc(OCCN(C)C)c(Br)c4)nn3)nn2)cc1Br | 51.5 | > 200 | > 200 |  | 57 | > 200 | 
10 | CN(C)CCOc1ccc(CCn2cc(CNCc3cn(CCc4ccc(OCCN(C)C)c(Br)c4)nn3)nn2)cc1Br | 51.8 |  | > 200 | 40.9 |  |  | 
11 | tributyltin-oxide |  |  |  |  |  |  | EC50 [2]: 0.7 µM; EC50 [6]: 7 µM; EC50 [3]: 4 µM
12 | CN(C)CCCOc1ccc(CCn2cc(-c3cccc(-c4cn(CCc5ccc(OCCCN(C)C)c(Br)c5)nn4)c3)nn2)cc1Br | 78.1 | > 200 | > 200 | 65.3 | 71.6 | > 200 | 
13 | CN(C)CCCOc1ccc(CCn2cc(CNCc3cn(CCc4ccc(OCCCN(C)C)c(Br)c4)nn3)nn2)cc1Br | 56.3 | > 200 | > 200 | 45 |  |  | 
14 | Oc1ccc(CCn2cc(CNCc3cn(CCc4ccc(O)c(Br)c4)nn3)nn2)cc1Br | 27.9 | 59.9 | 88.3 |  |  | 80.3 | 
15 | CN(C)CCCOc1ccc(CCn2cc(COCc3cn(CCc4ccc(OCCCN(C)C)c(Br)c4)nn3)nn2)cc1Br | 53.7 |  | > 200 |  |  | > 200 | 
16 | COc1ccc(CCn2cc(CCCc3cn(CCc4ccc(OC)c(Br)c4)nn3)nn2)cc1Br | 49.2 | > 200 | > 200 |  | 50 | > 200 | 
17 | Oc1ccc(CCn2cc(COCc3cn(CCc4ccc(O)c(Br)c4)nn3)nn2)cc1Br | 47.8 |  | 198 | 40.3 | 50.3 |  | 
18 | CN(C)CCCOc1ccc(CCn2cc(-c3ccc(-c4cn(CCc5ccc(OCCCN(C)C)c(Br)c5)nn4)cc3)nn2)cc1Br | 5.1 | 0.4 | 3.5 | 0.6 | 5.3 | 15 | growth inhibition (GI) [13]: Toxic; growth inhibition (GI) [14]: Toxic; growth inhibition (GI) [15]: Toxic; Activity [10]: Non-Toxic; Activity [11]: Non-Toxic; Activity [12]: Non-Toxic; Activity [16]: Toxic; Activity [17]: Toxic; Activity [18]: Toxic
19 | Oc1ccc(CCn2cc(-c3cccc(-c4cn(CCc5ccc(O)c(Br)c5)nn4)c3)nn2)cc1Br | 61.5 | > 200 | > 200 | 56.8 | 66.5 | > 200 | 
20 | Oc1ccc(CCn2cc(-c3ccc(-c4cn(CCc5ccc(O)c(Br)c5)nn4)cc3)nn2)cc1Br | 31.8 | 40.9 | 59.9 | 31.1 |  | > 200 | 
21 | CN(C)CCOc1ccc(CCn2cc(CCCCCCc3cn(CCc4ccc(OCCN(C)C)c(Br)c4)nn3)nn2)cc1Br | 59.5 | > 200 | > 200 |  | 54.4 | > 200 | 
22 | COc1ccc(CCn2cc(CCCCc3cn(CCc4ccc(OC)c(Br)c4)nn3)nn2)cc1Br | 50.9 | > 200 | > 200 |  |  | > 200 | 
23 | COc1ccc(CCn2cc(CCCCCCc3cn(CCc4ccc(OC)c(Br)c4)nn3)nn2)cc1Br | 69.2 | > 200 | > 200 | 62.7 | 78.3 | > 200 | 
24 | CN(C)CCCOc1ccc(CCn2cc(CCCCCCc3cn(CCc4ccc(OCCCN(C)C)c(Br)c4)nn3)nn2)cc1Br | 84.7 | > 200 | > 200 | 71 | 72.3 | > 200 | 
25 | CN(C)CCOc1ccc(CCn2cc(-c3ccc(-c4cn(CCc5ccc(OCCN(C)C)c(Br)c5)nn4)cc3)nn2)cc1Br | 10.1 | 0.9 | 5.1 | 0 | 14.6 | 5.1 | growth inhibition (GI) [13]: Toxic; growth inhibition (GI) [14]: Toxic; growth inhibition (GI) [15]: Toxic; Activity [10]: Non-Toxic; Activity [11]: Non-Toxic; Activity [12]: Non-Toxic; Activity [16]: Toxic; Activity [17]: Toxic; Activity [18]: Toxic
26 | COc1ccc(CCn2cc(-c3cccc(-c4cn(CCc5ccc(OC)c(Br)c5)nn4)c3)nn2)cc1Br | 76.2 | > 200 | > 200 | 74.1 | 101.1 | > 200 | 
27 | COc1ccc(CCn2cc(COCc3cn(CCc4ccc(OC)c(Br)c4)nn3)nn2)cc1Br | 44.9 |  | 164 | 38.5 | 42.8 |  | 
28 | CN(C)CCOc1ccc(CCn2cc(-c3cccc(-c4cn(CCc5ccc(OCCN(C)C)c(Br)c5)nn4)c3)nn2)cc1Br | 66.9 | > 200 | > 200 | 62.2 | 65.1 | > 200 | 
29 | Oc1ccc(CCn2cc(CCCCCCc3cn(CCc4ccc(O)c(Br)c4)nn3)nn2)cc1Br | 78.1 | > 200 | > 200 | 61.7 | 75 | > 200 | 
